Paper PMC3077087 (Cancer research, 2011)

Key:
[1] = tested on: mTORC1 and mTORC2 signaling; assay: In vitro mTORC1/mTORC2 signaling; type: cell-based; settings: for Akt phosphorylation at mTORC2-specific Ser473 site: Supplemental Figure 1A
RIP-Tag2 tumors [2] = assay: RIP-Tag2 tumor vascularity; type: in vivo, mice
In short: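 RIP-Tag2 mice, 9–10 weeks old, dosed up to 7 days. Vehicle (Labrafil or water); test compound 75 mg/kg BID by gavage; OSI-930 200 mg/kg QD by gavage; rapamycin 20 mg/kg QD ip. Perfusion-fixed, 60–80 µm sections stained for CD31 and basement membrane. Area density at threshold 30–50; empty sleeves scored. SEM of 3–8 mice per group; ANOVA/Fisher PLSD.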

RIP-Tag2 tumors [3] = assay: VEGF in RIP-Tag2 tumor lysates, multiplex antibody array; type: in vivo, mice; settings: for VEGF-B expression: data not shown
In short: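 Tumors from RIP-Tag2 mice given vehicle, test compound or rapamycin. Tumor lysates run on mouse angiogenesis antibody arrays per manufacturer's directions. VEGF signal read as pixel density. SEM of 3–8 mice per group; ANOVA with Fisher PLSD.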

[4] = tested on: RIP-Tag2 pancreatic neuroendocrine tumors; assay: Signaling, proliferation and apoptosis in RIP-Tag2 tumors, single agents; type: in vivo, mice; settings: for Akt and 4E-BP1 phosphorylation: 7-day treatment
In short: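 RIP-Tag2 mice (9–10 weeks) treated 7 days: test compound 75 mg/kg BID gavage, rapamycin 20 mg/kg QD ip, or vehicle. Perfusion-fixed tumor sections (60–80 µm) immunostained for phospho-S6K, phospho-Akt and phospho-4E-BP1 with CD31, plus phospho-histone H3 and activated caspase-3. Examined by fluorescence/confocal microscopy and quantified. SEM of 3–8 mice per group; ANOVA with Fisher PLSD.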

GEO colorectal xenograft [5] = assay: GEO xenograft pharmacodynamics; type: in vivo, mice; settings: GEO xenografts, 12 days
In short: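 GEO cells implanted s.c. in right flank of nu/nu CD-1 mice and dosed for 12 days. Tumors collected 2, 8 and 24 h post-dose and snap frozen. Phospho- and total 4E-BP1 (37/46), Akt (473), S6 (235/236) quantified by Western blot; n=2.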

RET = RET (Homo sapiens, UniProt P07949); assay: Panel of 98 purified protein kinases: RET; type: biochemical; settings: 98 purified protein kinases panel, data not shown
RET, sequence (P07949 29-1114, species assumed): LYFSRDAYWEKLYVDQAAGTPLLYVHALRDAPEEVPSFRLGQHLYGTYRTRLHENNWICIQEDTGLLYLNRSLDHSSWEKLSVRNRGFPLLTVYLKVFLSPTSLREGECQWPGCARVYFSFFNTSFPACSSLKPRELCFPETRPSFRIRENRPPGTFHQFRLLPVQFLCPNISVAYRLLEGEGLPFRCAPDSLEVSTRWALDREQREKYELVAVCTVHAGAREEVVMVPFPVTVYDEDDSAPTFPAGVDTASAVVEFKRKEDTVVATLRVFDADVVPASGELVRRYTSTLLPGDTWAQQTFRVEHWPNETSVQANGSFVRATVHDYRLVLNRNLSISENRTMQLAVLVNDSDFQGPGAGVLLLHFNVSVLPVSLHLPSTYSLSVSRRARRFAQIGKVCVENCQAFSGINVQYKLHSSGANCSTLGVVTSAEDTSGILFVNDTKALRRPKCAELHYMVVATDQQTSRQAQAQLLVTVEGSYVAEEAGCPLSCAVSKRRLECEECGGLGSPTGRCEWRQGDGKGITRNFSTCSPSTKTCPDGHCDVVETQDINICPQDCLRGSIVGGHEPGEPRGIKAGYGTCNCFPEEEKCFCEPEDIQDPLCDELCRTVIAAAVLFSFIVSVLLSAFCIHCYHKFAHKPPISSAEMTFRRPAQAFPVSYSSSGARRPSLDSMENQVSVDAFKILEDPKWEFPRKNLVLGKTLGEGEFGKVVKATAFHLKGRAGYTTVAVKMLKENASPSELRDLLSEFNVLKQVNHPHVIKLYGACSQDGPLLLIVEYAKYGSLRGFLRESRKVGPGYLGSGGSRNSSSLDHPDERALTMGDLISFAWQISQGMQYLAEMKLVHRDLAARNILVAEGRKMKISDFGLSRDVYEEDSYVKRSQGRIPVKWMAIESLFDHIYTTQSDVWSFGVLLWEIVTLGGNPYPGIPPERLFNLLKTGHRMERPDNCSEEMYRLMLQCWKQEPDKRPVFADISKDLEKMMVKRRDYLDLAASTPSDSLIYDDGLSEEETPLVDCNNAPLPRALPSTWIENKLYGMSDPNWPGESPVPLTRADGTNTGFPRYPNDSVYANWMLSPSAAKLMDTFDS

PDK1 = molecular target: T1, PDK1 (Homo sapiens, UniProt O15530); assay: Activity against PDK1; type: biochemical
T1 sequence (O15530 1-556): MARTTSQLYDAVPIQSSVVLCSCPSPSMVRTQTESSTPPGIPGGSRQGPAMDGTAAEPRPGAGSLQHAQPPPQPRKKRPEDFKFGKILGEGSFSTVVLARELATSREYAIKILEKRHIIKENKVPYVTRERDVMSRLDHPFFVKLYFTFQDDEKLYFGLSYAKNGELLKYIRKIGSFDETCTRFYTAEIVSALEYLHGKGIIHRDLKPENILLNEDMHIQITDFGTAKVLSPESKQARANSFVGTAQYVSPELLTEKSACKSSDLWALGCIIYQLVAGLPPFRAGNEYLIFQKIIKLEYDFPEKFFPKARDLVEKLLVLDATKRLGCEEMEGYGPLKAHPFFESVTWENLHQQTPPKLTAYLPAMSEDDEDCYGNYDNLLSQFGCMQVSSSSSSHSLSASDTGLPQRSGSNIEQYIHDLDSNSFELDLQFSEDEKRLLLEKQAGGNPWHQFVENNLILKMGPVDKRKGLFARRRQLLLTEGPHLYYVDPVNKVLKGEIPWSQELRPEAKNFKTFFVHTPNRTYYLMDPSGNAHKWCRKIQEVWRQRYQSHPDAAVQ

GEO colorectal xenograft [6] = assay: GEO xenograft tumor growth; type: in vivo, mice; settings: GEO xenografts, compared with rapamycin
PIP5Kγ = PIP5Kγ (Homo sapiens, UniProt O60331); assay: Panel of 98 purified protein kinases: PIP5Kγ; type: biochemical; settings: 98 purified protein kinases panel, data not shown
PIP5Kγ, sequence (O60331 whole entry): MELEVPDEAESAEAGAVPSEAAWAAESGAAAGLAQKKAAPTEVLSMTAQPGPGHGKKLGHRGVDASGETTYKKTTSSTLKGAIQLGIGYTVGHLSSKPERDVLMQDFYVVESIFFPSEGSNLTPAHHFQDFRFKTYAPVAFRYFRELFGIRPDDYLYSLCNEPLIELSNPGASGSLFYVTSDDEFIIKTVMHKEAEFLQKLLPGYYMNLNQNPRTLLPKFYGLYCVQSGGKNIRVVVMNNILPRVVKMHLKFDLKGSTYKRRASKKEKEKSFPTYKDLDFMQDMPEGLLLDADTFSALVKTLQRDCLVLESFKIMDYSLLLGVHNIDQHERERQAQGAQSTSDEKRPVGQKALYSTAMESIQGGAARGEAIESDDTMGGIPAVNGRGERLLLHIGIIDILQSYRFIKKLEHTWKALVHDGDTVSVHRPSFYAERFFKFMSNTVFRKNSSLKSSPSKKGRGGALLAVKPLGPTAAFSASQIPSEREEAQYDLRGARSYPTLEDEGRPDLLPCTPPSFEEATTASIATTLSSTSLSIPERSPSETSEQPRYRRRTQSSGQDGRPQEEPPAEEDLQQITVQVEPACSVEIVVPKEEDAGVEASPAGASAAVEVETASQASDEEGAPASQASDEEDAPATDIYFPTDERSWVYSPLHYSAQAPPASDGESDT

PI3Kδ = PI3Kδ (Homo sapiens, UniProt O00329); assay: Panel of 98 purified protein kinases: PI3Kδ; type: biochemical; settings: 98 purified protein kinases panel, data not shown
PI3Kδ, sequence (O00329 whole entry, species assumed): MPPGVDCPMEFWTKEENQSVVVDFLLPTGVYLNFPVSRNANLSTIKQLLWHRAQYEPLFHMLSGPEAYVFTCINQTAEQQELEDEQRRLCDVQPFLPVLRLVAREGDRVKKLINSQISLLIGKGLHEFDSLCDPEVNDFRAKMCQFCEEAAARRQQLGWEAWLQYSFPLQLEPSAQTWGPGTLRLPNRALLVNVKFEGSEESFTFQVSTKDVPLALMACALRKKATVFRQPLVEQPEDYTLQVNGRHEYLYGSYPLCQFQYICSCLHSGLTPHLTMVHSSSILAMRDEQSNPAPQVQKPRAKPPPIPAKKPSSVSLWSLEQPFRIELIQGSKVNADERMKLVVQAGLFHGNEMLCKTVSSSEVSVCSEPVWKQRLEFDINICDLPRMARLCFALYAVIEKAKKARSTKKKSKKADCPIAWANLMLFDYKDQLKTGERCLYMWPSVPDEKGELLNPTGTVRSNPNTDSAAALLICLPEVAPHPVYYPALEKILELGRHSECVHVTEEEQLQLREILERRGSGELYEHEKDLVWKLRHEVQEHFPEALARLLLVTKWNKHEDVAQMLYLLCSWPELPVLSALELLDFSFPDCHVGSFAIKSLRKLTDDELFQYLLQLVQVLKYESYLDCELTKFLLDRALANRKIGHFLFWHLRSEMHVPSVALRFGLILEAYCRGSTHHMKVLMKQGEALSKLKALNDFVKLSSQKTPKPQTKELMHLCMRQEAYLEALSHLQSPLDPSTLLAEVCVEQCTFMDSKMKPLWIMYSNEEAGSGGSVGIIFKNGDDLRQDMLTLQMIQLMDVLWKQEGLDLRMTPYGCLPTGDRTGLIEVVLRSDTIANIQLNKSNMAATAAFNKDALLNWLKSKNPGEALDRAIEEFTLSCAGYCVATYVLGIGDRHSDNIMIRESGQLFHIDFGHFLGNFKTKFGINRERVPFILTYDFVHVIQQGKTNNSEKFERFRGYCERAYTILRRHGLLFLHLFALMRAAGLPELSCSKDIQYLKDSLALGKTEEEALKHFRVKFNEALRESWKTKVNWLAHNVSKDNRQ
PI3Kδ, sequence (P27986 whole entry partner, species assumed): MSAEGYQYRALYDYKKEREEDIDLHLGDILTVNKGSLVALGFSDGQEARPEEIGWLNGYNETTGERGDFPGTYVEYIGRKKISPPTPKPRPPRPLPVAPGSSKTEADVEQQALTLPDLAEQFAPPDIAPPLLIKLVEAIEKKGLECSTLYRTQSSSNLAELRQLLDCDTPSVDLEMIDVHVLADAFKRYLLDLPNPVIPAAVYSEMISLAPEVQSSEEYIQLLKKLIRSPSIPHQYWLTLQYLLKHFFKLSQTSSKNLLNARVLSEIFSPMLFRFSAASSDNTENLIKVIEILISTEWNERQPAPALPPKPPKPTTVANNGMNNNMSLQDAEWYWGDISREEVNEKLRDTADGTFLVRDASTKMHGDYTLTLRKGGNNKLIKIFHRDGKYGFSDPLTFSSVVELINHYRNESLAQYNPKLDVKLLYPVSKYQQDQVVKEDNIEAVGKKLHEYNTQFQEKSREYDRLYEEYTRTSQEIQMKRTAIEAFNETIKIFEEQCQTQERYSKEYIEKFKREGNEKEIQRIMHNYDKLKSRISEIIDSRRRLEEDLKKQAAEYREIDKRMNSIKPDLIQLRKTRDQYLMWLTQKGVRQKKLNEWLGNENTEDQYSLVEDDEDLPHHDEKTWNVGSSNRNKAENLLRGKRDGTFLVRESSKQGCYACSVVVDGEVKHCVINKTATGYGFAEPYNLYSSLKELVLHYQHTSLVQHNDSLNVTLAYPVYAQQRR

mTOR = mTOR (Homo sapiens, UniProt P42345); assay: Panel of 98 purified protein kinases: mTOR; type: biochemical; settings: 98 purified protein kinases panel
PI3Kγ = PI3Kγ (Homo sapiens, UniProt P48736); assay: Panel of 98 purified protein kinases: PI3Kγ; type: biochemical; settings: 98 purified protein kinases panel, data not shown
PI3Kγ, sequence (P48736 whole entry, species assumed): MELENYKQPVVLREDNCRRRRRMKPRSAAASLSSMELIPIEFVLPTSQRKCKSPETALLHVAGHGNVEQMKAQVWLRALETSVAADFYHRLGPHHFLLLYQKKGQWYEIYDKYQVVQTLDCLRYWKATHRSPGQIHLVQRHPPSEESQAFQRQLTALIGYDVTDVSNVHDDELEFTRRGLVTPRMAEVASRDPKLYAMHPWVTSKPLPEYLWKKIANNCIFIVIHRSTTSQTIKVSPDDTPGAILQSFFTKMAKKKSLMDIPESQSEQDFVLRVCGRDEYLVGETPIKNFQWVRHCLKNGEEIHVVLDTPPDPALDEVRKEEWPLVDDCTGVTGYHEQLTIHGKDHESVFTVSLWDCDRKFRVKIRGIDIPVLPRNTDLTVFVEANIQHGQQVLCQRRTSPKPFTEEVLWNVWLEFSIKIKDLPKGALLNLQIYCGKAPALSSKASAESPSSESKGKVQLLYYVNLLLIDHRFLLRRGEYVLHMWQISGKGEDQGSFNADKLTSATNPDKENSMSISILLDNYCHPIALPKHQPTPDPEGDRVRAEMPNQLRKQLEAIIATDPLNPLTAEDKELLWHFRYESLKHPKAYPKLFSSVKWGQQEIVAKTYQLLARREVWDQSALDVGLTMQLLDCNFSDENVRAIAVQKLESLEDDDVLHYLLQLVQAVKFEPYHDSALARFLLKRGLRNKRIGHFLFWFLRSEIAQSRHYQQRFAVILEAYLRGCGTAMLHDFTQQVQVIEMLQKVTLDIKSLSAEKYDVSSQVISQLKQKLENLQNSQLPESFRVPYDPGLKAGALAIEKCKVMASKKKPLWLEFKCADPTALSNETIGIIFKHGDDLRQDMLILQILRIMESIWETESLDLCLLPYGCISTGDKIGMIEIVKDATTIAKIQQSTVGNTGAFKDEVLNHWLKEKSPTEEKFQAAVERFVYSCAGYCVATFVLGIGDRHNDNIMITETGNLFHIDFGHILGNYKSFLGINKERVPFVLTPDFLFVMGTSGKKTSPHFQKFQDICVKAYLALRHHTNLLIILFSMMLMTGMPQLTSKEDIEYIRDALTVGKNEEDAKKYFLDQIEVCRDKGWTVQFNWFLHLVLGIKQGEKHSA

MEK2 = MEK2 (Homo sapiens, UniProt P36507); assay: Panel of 98 purified protein kinases: MEK2; type: biochemical; settings: 98 purified protein kinases panel, data not shown
RIP-Tag2 tumors [7] = assay: Vascular regrowth after cessation of OSI-930 in RIP-Tag2 tumors; type: in vivo, mice
JNK3 = JNK3 (Homo sapiens, UniProt P53779); assay: Panel of 98 purified protein kinases: JNK3; type: biochemical; settings: 98 purified protein kinases panel, data not shown
JNK3, sequence (P53779 whole entry, species assumed): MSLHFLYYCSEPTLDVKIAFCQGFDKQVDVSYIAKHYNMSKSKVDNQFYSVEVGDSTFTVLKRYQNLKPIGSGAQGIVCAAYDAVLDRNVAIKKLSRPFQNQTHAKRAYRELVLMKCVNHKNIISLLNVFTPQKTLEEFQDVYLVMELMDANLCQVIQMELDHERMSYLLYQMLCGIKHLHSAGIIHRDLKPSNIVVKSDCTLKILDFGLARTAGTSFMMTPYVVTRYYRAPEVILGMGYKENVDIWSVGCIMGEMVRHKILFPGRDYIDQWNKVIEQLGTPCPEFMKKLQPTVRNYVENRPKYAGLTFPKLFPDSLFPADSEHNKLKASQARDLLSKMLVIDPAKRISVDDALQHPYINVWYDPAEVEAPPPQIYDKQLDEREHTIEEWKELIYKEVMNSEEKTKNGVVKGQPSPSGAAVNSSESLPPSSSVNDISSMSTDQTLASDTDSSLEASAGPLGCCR

RIP-Tag2 tumors [8] = assay: Intratumoral hemorrhage; type: in vivo, mice; settings: 4 days after cessation of OSI-930
In short: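 Regrowth design in 10-week-old RIP-Tag2 mice: OSI-930 for 7 days, then vehicle, test compound or rapamycin for 4 days; vehicle-only arm runs 11 days. Perfusion-fixed tumors cut at 60–80 µm. Erythrocytes immunostained; area density from fluorescence images at empirical threshold 30–50. Values are SEM of 3–8 mice per group; ANOVA with Fisher PLSD.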

Structure (SMILES) | 4E-BP1 phosphorylation at Ser37/46 [1] | Akt phosphorylation at mTORC2-specific Ser473 site [1] | empty basement membrane sleeves (vessel regression) (RIP-Tag2 tumors [2]; RIP-Tag2, 7 days) | VEGF-B expression (RIP-Tag2 tumors [3]) | Akt and 4E-BP1 phosphorylation [4] | inhibition of RET (RET) | activity against PDK1 (PDK1) | tumor growth (GEO colorectal xenograft [6]) | inhibition of PI3Kδ (PI3Kδ) | inhibition of mTOR (mTOR) | inhibition of PI3Kγ (PI3Kγ) | other results
CO[C@H]1C[C@@H]2CC[C@@H](C)[C@@](O)(O2)C(=O)C(=O)N2CCCC[C@H]2C(=O)O[C@H]([C@H](C)C[C@@H]2CC[C@@H](O)[C@H](OC)C2)CC(=O)[C@H](C)/C=C(\C)[C@@H](O)[C@@H](OC)C(=O)[C@H](C)C[C@H](C)/C=C/C=C/C=C/1C [rapamycin, reference compound] | failed to inhibit | failed to inhibit | not apparent | unchanged | not observed | – | – | – | – | – | – | S6Kinase and its substrate S6 [1]: inhibited; reduction of tumor vascularity (CD31) compared to baseline (RIP-Tag2 tumors [2]; RIP-Tag2, 7 days): not significantly reduced; reduction of VEGF-A (densitometric analysis) (RIP-Tag2 tumors [3]): no significant reduction; phopsho-S6K relative to control [4]: inhibited; phospho-S6 and phospho-4E-BP1 (GEO colorectal xenograft [5]; 20 mg/kg): inhibited
COc1cccc2cc(-c3nc([C@H]4CC[C@H](C(=O)O)CC4)n4ncnc(N)c34)[nH]c12 [OSI-027] | inhibited | dose-dependently attenuated | – | – | – | greater than 90% | inactive | slowed tumor growth more than did rapamycin | greater than 90% | fully inhibited | greater than 90% | inhibition of PIP5Kγ (PIP5Kγ): significantly inhibited; 4E-BP1, Akt, and S6 phosphorylation (GEO colorectal xenograft [5]; 65 mg/kg, after 2 hours): decreased
Nc1nccn2c1c(-c1cc3cccc(Cl)c3[nH]1)nc2[C@H]1CC[C@H](C(=O)O)CC1 [OXA-01] | inhibited | dose-dependently attenuated | not apparent | unchanged | decreased | greater than 90% | inactive | slowed tumor growth more than did rapamycin | greater than 90% | fully inhibited | greater than 90% | inhibition of MEK2 (MEK2): inhibited; decrease in tumor vessel regrowth (RIP-Tag2 tumors [7]; named drug for 1 day after withdrawal of OSI-930, data not shown): no significant decrease; reduction of tumor vascularity (CD31) (RIP-Tag2 tumors [2]; RIP-Tag2, at 1, 2, or 4 days): not detectably reduced; apoptosis measured by activated-caspase-3 ([4]; 7 days): increased; cellular proliferation determined by phospho-histone H3 ([4]; 7 days): decreased; inhibition of JNK3 (JNK3): inhibited
O=C(Nc1ccc(OC(F)(F)F)cc1)c1sccc1NCc1ccnc2ccccc12 [OSI-930] | – | – | numerous | – | – | – | – | – | – | – | – | decrease in vessel density (RIP-Tag2 tumors [7]; OSI-930 7 days, then vehicle 4 days after cessation): 18%; reduction of tumor vascularity (RIP-Tag2 tumors [7]; regrowth study, OSI-930 for 7 days): 63%; TER-119 levels, difference from baseline (RIP-Tag2 tumors [8]): ≤ 28%
